# Experiments:
# EMT6Ar1.0 tumours = test: Static [18F]FDG PET, EMT6Ar1.0 tumours; type: in vivo, mouse; details: 10 min static PET scan at 60 min after injection
# In short: (§1)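 Female athymic NMRI-Foxn1^nu mice (6-8 weeks) had EMT6 and EMT6Ar1.0 cells (3-5 × 10⁵) injected subcutaneously into opposite upper flanks. At about 130 mm³ tumour size, mice (n=7) under isoflurane at about 37°C received [¹⁸F]FDG (6±3 MBq) i.v. A 10 min static microPET scan was taken at 60 min. Tumour ROIs were outlined manually, with SUV = (radioactivity/cm³ ÷ injected radioactivity) × body weight.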
# EMT6 tumours [1] = test: Static [18F]FDG PET, EMT6 tumours; type: in vivo, mouse; details: 10 min static PET scan at 60 min after injection
# In short: as §1
# [2] = cited from earlier work
# [3] = system: EMT6 and EMT6Ar1.0 tumour sections (Pgp); test: In vitro autoradiography on tumour sections; type: binding, mouse; details: for binding in EMT6Ar1.0 tumours compared to EMT6 tumours: radiotracer alone, 30 min incubation, 10 μm tumour slices
# In short: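 Frozen tumours from imaged mice were cut into 10 μm cryostat sections at −12°C, with 3 consecutive sections. Sections were thawed, preincubated in PBS, then incubated 30 min with ¹¹C-labelled Pgp radiotracer (about 20 MBq), alone or with unlabelled inhibitor (10 μM). They were washed in 20% (v/v) ethanol/PBS and distilled water, air-dried, exposed to a phosphor screen and scanned at 600 dpi.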
# [4] = system: Pgp at the BBB (whole brain); test: Small-animal PET, whole brain as reference region for Pgp modulation at the BBB; type: in vivo, mouse; details: for tumoural activity uptake relative to brain activity uptake: scan 1, before unlabelled tariquidar; for brain AUC0-60 in scan 2 relative to scan 1: whole brain, scan 2 at 2 h after unlabelled tariquidar 15 mg/kg i.v.
# EMT6Ar1.0 cells = test: In vitro cytotoxicity assay, EMT6Ar1.0 cells; type: cell-based, mouse; details: tariquidar ≥0.1 μM, 48 h, culture medium containing doxorubicin
# In short: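 The Pgp-overexpressing line was derived from EMT6 cells by culture under increasing doxorubicin concentrations and kept at 37°C, 5% CO₂. Cells were exposed to increasing test compound concentrations (0.01 to 10 μM) in their own culture medium for 48 h. Survival was expressed relative to control cells.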
# EMT6 cells = test: In vitro cytotoxicity assay, EMT6 cells; type: cell-based, mouse; details: tariquidar 0.01 to 10 μM, 48 h
# In short: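 EMT6 cells were grown as monolayers in Waymouth's MB 752/1 with 2.4 mM L-glutamine, 15% heat-inactivated FBS and penicillin/streptomycin at 37°C, 5% CO₂. Cells were exposed to increasing test compound concentrations (0.01 to 10 μM) in their culture medium for 48 h. Survival was expressed relative to control cells.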
# [5] = cited from earlier work; remark: listed apart in the source
# Pgp at the BBB = details: tariquidar dose 15 mg/kg; cited from earlier work
# [6] = system: Pgp overexpressing EMT6Ar1.0 tumours; type: in vivo, mouse
# EMT6 tumours [7] = type: in vivo, mouse; details: scan 2, 2 h after unlabelled tariquidar 15 mg/kg i.v.
Compound,binding in EMT6Ar1.0 tumours compared to EMT6 tumours [3] [times],metabolism in vivo [2],tumoural activity uptake relative to brain activity uptake [4] [times],brain AUC0-60 in scan 2 relative to scan 1 [4] [times],other results
OC[C@H]1OC(O)[C@H]([18F])[C@@H](O)[C@@H]1O (some centres unmarked) [[^18F]FDG],,,,,mean tumoural SUV±SD (EMT6Ar1.0 tumours): 2.45±0.75; mean tumoural SUV±SD (EMT6 tumours [1]): 1.86±0.49
4-[^18F]fluoropaclitaxel [reference compound],,extensively metabolised,,,
"COc1cc2c(cc1OC)CN(CCc1ccc(NC(=O)c3cc(OC)c(OC)cc3NC(=O)c3cnc4ccccc4c3)cc1)CC2 [tariquidar, Tariquidar dimesylate]",,,,,cell survival rate (EMT6Ar1.0 cells): < 5 % of control cells; effect on cell survival (EMT6 cells): no effect; terminal elimination half-life [5]: 26 h; inhibition of Pgp at the BBB (Pgp at the BBB): complete inhibition
COc1cc2c(cc1OC)CN(CCc1ccc(NC(=O)c3cc(OC)c(OC)cc3NC(=O)c3cnc4ccccc4c3)cc1)CC2 [[^11C]tariquidar],4.3,hardly metabolised,2 to 3,2.4±0.3,"higher retention in EMT6Ar1.0 tumours than in EMT6 tumours ([6]; PET, AUC0-60): 50%; mean AUC0-60±SD of tumour time-activity curve (SUV) ([6]; scan 2, 2 h after unlabelled tariquidar 15 mg/kg i.v., EMT6Ar1.0 tumours): 45.6 ± 4.8 min; mean AUC0-60±SD of tumour time-activity curve (SUV) (EMT6 tumours [7]): 31.7 ± 7.9 min"

# More lines, main results first:
binding in EMT6Ar1.0 tumours compared to EMT6 tumours [3] [times],Compound,metabolism in vivo [2],tumoural activity uptake relative to brain activity uptake [4] [times],brain AUC0-60 in scan 2 relative to scan 1 [4] [times],other results
1.3,"COc1ccc(CCN([11CH3])CCC[C@](C#N)(c2ccc(OC)c(OC)c2)C(C)C)cc1OC [(R)-[^11C]verapamil, reference compound]",,,,"radiotracer binding after co-incubation ([3]; both tumours, co-incubation with unlabelled tariquidar, elacridar or verapamil (10 μM)): no significant reduction"
2.1,COc1cc2c(cc1OC)CN(CCc1ccc(NC(=O)c3cccc4c(=O)c5cccc(OC)c5[nH]c34)cc1)CC2 [[^11C]elacridar],hardly metabolised,2 to 3,3.5±0.4,
